Screening results (PubChem)
MrgX1 PAM = human MrgX1 positive allosteric modulation, primary screen; Q96LB2; 310,000 tested, 0.63% active; B-score at 10 µM; MrgX1-HEK293, Fluo-4 calcium flux, FDSS; hits give high values;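 active = plate-corrected calcium response at least 3 library SD above typical, normal starting fluorescence, not activating the receptor alone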;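 also: compound read alongside a low EC10 to EC30 dose of BAM8-22 agonist; peak minus trough fluorescence over baseline measured at the second addition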
Target sequence (Q96LB2 whole entry, looked up): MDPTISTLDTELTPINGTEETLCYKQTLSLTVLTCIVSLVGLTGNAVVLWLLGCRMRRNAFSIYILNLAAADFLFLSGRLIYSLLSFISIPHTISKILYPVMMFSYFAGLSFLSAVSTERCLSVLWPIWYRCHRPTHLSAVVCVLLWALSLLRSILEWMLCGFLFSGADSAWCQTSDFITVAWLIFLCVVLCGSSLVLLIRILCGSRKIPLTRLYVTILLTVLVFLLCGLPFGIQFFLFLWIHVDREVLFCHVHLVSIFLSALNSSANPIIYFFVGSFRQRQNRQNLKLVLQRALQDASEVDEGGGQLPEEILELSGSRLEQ
MrgX1 agonist = activates human MrgX1 receptor signaling; MrgX1-HEK293 cells, Fluo-4 calcium fluorescence, agonist mode; hits give high values; B-score at 10 µM; 310,000 tested, 0.44% active;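 active = calcium response B-score plate-corrected fluorescence ratio at least 3 library SD, with starting fluorescence B-score inside 5 SD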
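Test system: Stable human MrgX1 HEK293 cell line | Schedule: Overnight plating before 1 h dye loading | Read-out basis: Baseline-normalised fluorescence change ratio, B-scored | Detection: Kinetic calcium dye fluorescence, Fluo-4 NW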
MrgX1 antagonist = blocks BAM8-22 activation of human MrgX1 receptor; Q96LB2; MRGX1-HEK293 calcium flux, Fluo-4, BAM8-22 antagonism; hits give low values; B-score at 10 µM; 310,000 tested, 1.3% active; AID 588676;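 active = calcium-response B-score plate-corrected more than 3 library SD below zero, starting fluorescence within 5 deviations, no agonist response on first addition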;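 also: peak minus trough fluorescence over baseline after final BAM8-22 challenge near maximal dose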
RGS4 pot = potentiators or activators of RGS4. AID 463111. B-score at 10 µM. 310,000 tested, 0.92% active. HEK293 M3R/inducible RGS4, carbachol calcium flux Fluo4; hits give low values;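 active = B-score of the integrated calcium signal more than 4 SD below the library mean, with starting fluorescence not abnormally high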;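 also: negative B-score means reduced calcium response which marks RGS4 activation or potentiation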
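Test system: HEK293 cells with stable M3R and inducible RGS4; also added: carbachol at ECmax as muscarinic agonist stimulus; schedule: dye loading 30 min 37 °C, buffer rest 30 min RT; technique: kinetic calcium fluorescence imaging with Fluo4-AM dye, 2 µM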
RGS4 inh = inhibitors of human RGS4 | P49798 | HEK293 M3R/RGS4 inducible, Fluo-4 calcium flux; hits give high values; triggered by carbachol at its EC20 | 310,000 tested, 0.45% active | B-score at 10 µM;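 active = B-score, a plate-corrected calcium signal, over three deviations above library mean, with baseline fluorescence within five deviations of library mean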;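 also: RGS4 expression induced by doxycycline in cells with stable M3 receptor; B-score is computed from the integrated fluorescence ratio over baseline after carbachol; higher B-score means a larger calcium signal and so more RGS4 inhibition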
MrgX1 ag reconf = reconfirmed activator of human MrgX1 receptor signaling; shares compounds with MrgX1 agonist; MrgX1-HEK293, Fluo-4 calcium fluorescence, FDSS; activation, % at 10 µM; 600 tested, 78% active; AID 602412;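 active = calcium signal rise, corrected for plate position, at least 3 library SD high, with starting brightness within 5 such deviations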
HEK293 Ca flux = activity in parental HEK293 cells lacking MrgX1; shares compounds with MrgX1 antagonist; Fluo-4 calcium fluorescence, FDSS; fluorescence ratio F(max-min)/F0 at 10 µM; 4,000 tested, 2% active; AID 624111;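 active = duplicate-averaged calcium fluorescence ratio at least three times the standard deviation of buffer wells, a nonspecific response in parental cells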
HEK293 Ca counter = activity in parental HEK293 cells without MrgX1; shares compounds with MrgX1 antagonist; parental HEK293 calcium flux, Fluo-4 fluorescence ratio; hits give high values; fluorescence ratio F(max-min)/F0 at 10 µM; 4,000 tested, 0.4% active; AID 624114;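 active = calcium fluorescence ratio, averaged over duplicates, at least 3 SD of the buffer-well ratio, meaning a nonspecific response in receptor-free cells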;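 also: untransfected parental HEK293 lacking MrgX1 used as counterscreen for MrgX1 allosteric activators; fluorescence change taken during the second addition on a kinetic imager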
HEK293 Ca cntr2 = MrgX1 activator counter-screen hit in parental HEK293 cells; shares compounds with MrgX1 antagonist; Fluo-4 calcium fluorescence (FDSS); hits give high values; fluorescence ratio F(max-min)/F0 at 10 µM; 4,000 tested, 8.7% active; AID 624115;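 active = calcium fluorescence ratio at least three times the spread of buffer wells, meaning a non-specific response in parental cells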
* hit, by the source's call; i = inactive; nt = no result shown. Most compounds without a hit are left out; they make up all but 3.5% or so of the library.

SMILES	MrgX1 PAM	MrgX1 agonist	MrgX1 antagonist	RGS4 pot	RGS4 inh	MrgX1 ag reconf	HEK293 Ca flux	HEK293 Ca counter	HEK293 Ca cntr2
COc1cccc(-n2nnc(S(=O)(=O)c3ccc(C)cc3)c2N)c1	i	36*	i	i	i	i	i	i	i
c1ccc(-c2ccc(OCCCNC3CCCC3)cc2)cc1	i	i	i	i	i	nt	nt	nt	nt
O=Cc1nc(-c2ccc(Cl)cc2)n2ccccc12	i	i	i	i	i	nt	nt	nt	nt
C=CCSC(=S)NC1CCS(=O)(=O)C1 (stereo unspecified)	i	31*	i	i	i	i	i	i	i
CCCC(NC(=O)Cc1c(C)c2c(cc(C)c3c(C)coc32)oc1=O)C(=O)O (stereo unspecified)	i	i	i	i	i	nt	nt	nt	nt
COC(=O)CC1=C(C(=O)OC)C(c2ccc3c(c2Cl)OCO3)C(C#N)=C(N)O1 (stereo unspecified)	i	41*	i	i	i	172%*	i	i	i
Cc1ccc(NC(=O)CCCCCN2C(=O)[C@@H]3Cc4ccccc4CN3C2=O)c(Cl)c1	i	i	i	i	i	nt	nt	nt	nt
COc1cc(C(C)=O)ccc1COc1ccc(C(=O)OC(C)C(=O)NC(N)=O)cc1OC (stereo unspecified)	i	i	i	i	i	nt	nt	nt	nt
CC1(C)Cc2c(c(-c3ccco3)nc3sc4c(NCC5CCCO5)ncnc4c23)CO1 (stereo unspecified)	i	49*	i	i	i	208%*	i	i	45*
CCOC(=O)c1ccc(N2C(=O)C3C(C2=O)C(C(=O)c2ccc(Cl)cc2)N2CCCC32)cc1 (stereo unspecified)	i	43*	i	i	i	i	i	i	52*
Cc1ccccc1C(=O)NNC(=S)NC(=O)COc1ccccc1	i	120*	i	i	i	640%*	i	i	125*
Cn1c(SCC(=O)NNC(=O)Nc2ccc(Cl)cc2)nnc1-c1ccccc1	i	i	i	i	i	nt	nt	nt	nt
O=C(c1cnc2n(c1=O)CCS2)N1CCc2ccccc21	i	i	i	i	i	nt	nt	nt	nt
O=C(c1cccc([N+](=O)[O-])c1)N1CC2C3C=CC(C3)C2C1 (stereo unspecified)	i	i	i	i	i	nt	nt	nt	nt
CCN(CC)CCCN(C(=O)c1ccc(F)cc1)c1nc(-c2ccc(OC)cc2)cs1	i	i	i	i	i	nt	nt	nt	nt
CCCOc1ccc(C(=O)NNC(=S)NC(=O)c2cccs2)cc1	i	110*	i	-8.6*	i	496%*	i	i	104*
CN1CCCC1CCNc1ccc2sc3ccccc3c(=O)c2c1 (stereo unspecified)	i	50*	i	i	i	424%*	i	i	118*
COc1ccccc1CCN1CCCC(CN(C)C(=O)CCC(=O)N(C)C)C1 (stereo unspecified)	i	i	i	i	i	nt	nt	nt	nt
CC(C)NC(=O)CSc1nc(N)c(NC(=O)c2ccco2)c(=O)[nH]1	i	i	i	i	i	nt	nt	nt	nt
S=C(Nc1ccc(Nc2ccccc2)cc1)N1CCN(c2ncccn2)CC1	i	i	i	i	i	nt	nt	nt	nt
CC(C)/C=C1\CC/C(=C\c2ccc(N(C)C)cc2)C1=O	i	101*	i	i	i	i	0.015*	i	141*
Oc1c(C=NCc2ccc(F)cc2)[nH]c2ccc(Br)c(Cl)c12	i	27*	i	i	5.7*	332%*	i	i	71*
